Laboratory results reported in PMC5669405 (Biochemistry and Biophysics Reports, 2015).
Values belong to the compound of their own block, whether it stands above or below them.

Tests used:
SH-SY5Y cells [1] = assay: MTT cell viability, compound alone; format: cell-based, human; conditions: SH-SY5Y, 24 h; for Viability C. Compound alone: 0.9 µM compound, mean±SEM
Outline: (§1)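 Cells were SH-SY5Y grown in DMEM/F12 with 10% FBS at 37 °C and 5% CO₂, seeded at 5×10⁴ cells/well, and given fresh medium with 0.9 µM compound alone 24 h after plating. After 24 h, MTT (5 mg/mL stock) was added for 4 h, then isopropanol/0.04 mol/L HCl overnight. Read OD570 minus OD700, normalised to untreated and 100% death controls. Triplicate wells, three plates, mean±SEM, kept in the dark.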

Aβ (1–42) [2] = molecular target: T1, Aβ (1–42) (Homo sapiens, UniProt P05067); assay: SDS-PAGE and western blotting of Aβ; format: biochemical; conditions: for Effects on Aβ aggregation (in words): derivatives without hydroxy groups on the aromatic groups; for Smear bands in SDS-PAGE: 30 µM compound, 24 h, 37 °C
T1 sequence (P05067 672-713): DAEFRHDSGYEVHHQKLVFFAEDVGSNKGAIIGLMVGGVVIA
Outline: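 Aβ(1–42) monomerized in HFIP (1 mM, 37 °C, 1 h), diluted to 10 µM in PBS with 30 µM test compound (final; DMSO vehicle), incubated 24 h at 37 °C. Diluted to 2.25 µM in unheated SDS buffer, run on 10–20% gels, blotted to PVDF and probed with 6E10 then HRP anti-mouse, with chemiluminescence detection. Band intensities per range were read against marker. Means±SEM, ≥3 independent experiments, ANOVA/Dunnett vs DMSO.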

SH-SY5Y cells [3] = assay: MTT cell viability, simultaneous treatment with Aβ aggregates and the compounds; format: cell-based, human; conditions: 24 h, 0.3 µM Aβ aggregates, 0.9 µM compound
Outline: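 Aβ(1–42) was HFIP-pretreated, taken up at 5 mM in DMSO, diluted to 10 µM in PBS and aggregated 24 h at 37 °C. SH-SY5Y cells (5×10⁴/well, 24 h after plating) received 0.3 µM of these aggregates plus 0.9 µM compound together for 24 h. Read-out was MTT (4 h), OD570−OD700, as % of untreated and 100% death controls. Triplicate wells in ≥3 independent runs; ANOVA/Dunnett against DMSO vehicle.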

amyloid plaques = conditions: transgenic mouse model of AD, injection via the tail vein; cited from earlier work
APP/PS1 mice = conditions: cited from earlier work
Aβ (1–42) [4] = molecular target: T1, Aβ (1–42); assay: Native gel electrophoresis of Aβ; format: biochemical; conditions: 30 µM compound, 24 h, 37 °C
Outline: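 HFIP-pretreated Aβ(1–42) (5 mM DMSO stock) was diluted to 10 µM in PBS with 30 µM compound (1.5 mM DMSO stock) and held 24 h at 37 °C in the dark; DMSO served as vehicle. Samples were brought to 2.25 µM in native sample buffer, run on 5–20% gels at 100 V for 4 h at 4 °C and transferred to PVDF. Blots used 6E10 anti-Aβ (1:1000), HRP anti-mouse (1:20,000) and chemiluminescence.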

[5] = MTT cell viability, compound alone; format: cell-based, human; conditions: human, SH-SY5Y neuroblastoma cells
Outline: as §1

Aβ aggregates = Aβ aggregates (Homo sapiens, UniProt P05067); assay: Thioflavin T fluorescence competition assay; format: binding
Sequence of Aβ aggregates (P05067 672-713): as above

Aβ = conditions: cited from earlier work
Solubility check = format: physicochemical
[6] = all ranges of 15–20, 20–37, 37–75, and 75–200 kDa

Structure (SMILES): COc1ccc(C=CC(=O)C(C)C(=O)C=Cc2ccc(OC)c(OC(F)(F)F)c2)cc1OC(F)(F)F (stereo not drawn) [SY18, 1,7-Bis[(4-methoxy-3-trifluoromethoxy)phenyl]-4-methyl-1,6-hexadiene-3,5-dione]
Cell viability after treatment with compound alone (in words) (SH-SY5Y cells [1]; 0.9 µM): significantly reduced cell viability
Viability C. Compound alone (SH-SY5Y cells [1]): 69.5±7.7 %
Effects on Aβ aggregation (in words) (Aβ (1–42) [2]): no effects on Aβ aggregation

Structure (SMILES): COc1cc(C=CC(=O)CC(=O)C=Cc2cc(C(F)(F)F)cc(C(F)(F)F)c2)ccc1O [SY4, 1-[(4-Hydroxy-3-methoxy)phenyl]-7-[3,5-bis(trifluoromethyl)phenyl]-1,6-heptadiene-3,5-dione]
Viability C. Compound alone (SH-SY5Y cells [1]): 91.6±3.2%
Cell viability after simultaneous treatment vs vehicle control (in words) (SH-SY5Y cells [3]): significant reduction in cell viability

Structure (SMILES): COC(=O)CCC(C(=O)C=Cc1cc(F)c(O)c(F)c1)C(=O)C=Cc1cc(F)c(O)c(F)c1 (stereo not drawn) [SY16, 1,7-Bis[(4-hydroxy-3,5-difluoro)phenyl]-4-methoxycarbonylethyl-1,6-hexadiene-3,5-dione]
Viability C. Compound alone (SH-SY5Y cells [1]): 94.1±2.8%

Structure (SMILES): COC(=O)CCC(C(=O)C=Cc1ccc(O)c(OC(F)(F)F)c1)C(=O)C=Cc1ccco1 (stereo not drawn) [SY37, 1-[(4-Hydroxy-3-trifluoromethoxy)phenyl]-7-(2-furyl)-4-methoxycarbonylethyl-1,6-heptadiene-3,5-dione]
Viability C. Compound alone (SH-SY5Y cells [1]): 93.0±4.1%
Densities of the bands of Aβ (1–42) vs vehicle control (in words) (Aβ (1–42) [2]; only in the range of 20–37 kDa): significant increases

Structure (SMILES): CCC(C(=O)C=Cc1ccc(O)c(OC(F)(F)F)c1)C(=O)C=Cc1ccc(O)c(OC(F)(F)F)c1 (stereo not drawn) [SY41, 1,7-Bis[(4-hydroxy-3-trifluoromethoxy)phenyl]-4-ethyl-1,6-heptadiene-3,5-dione]
Viability C. Compound alone (SH-SY5Y cells [1]): 93.4±5.9%

Structure (SMILES): COC(=O)CCC(C(=O)C=Cc1ccc(O)c(OC)c1)C(=O)C=Cc1ccc(O)c(OC)c1 (stereo not drawn) [SY23, 1,7-Bis[(4-hydroxy-3-methoxy)phenyl]-4-methoxycarbonylethyl-1,6-heptadiene-3,5-dione]
Viability C. Compound alone (SH-SY5Y cells [1]): 97.9±2.4%

Structure (SMILES): COC(=O)COc1ccc(C=CC(=O)CC(=O)C=Cc2ccc(O)c(OC)c2)cc1OC [SY35, 1-[(4-Hydroxy-3-methoxy)phenyl]-7-[(3-methoxy-4-methoxycarbonylmethoxy)phenyl]-1,6-heptadiene-3,5-dione]
Viability C. Compound alone (SH-SY5Y cells [1]): 93.7±2.9%

Structure (SMILES): O=C(C=Cc1ccc(O)c(OC(F)(F)F)c1)C(CCOCCOCCOCCOC1CCCCO1)C(=O)C=Cc1ccc(O)c(OC(F)(F)F)c1 (stereo not drawn) [SY27, 1,7-Bis[(4-hydroxy-3-trifluoromethoxy)phenyl]-4-[11-(2-tetrahydropyranyloxy)-3,6,9-trioxaundec-1yl]-1,6-heptadiene-3,5-dione]
Viability C. Compound alone (SH-SY5Y cells [1]): 98.5±5.3%

Continued, in another order:

Densities of the bands of Aβ (1–42) vs vehicle control (in words) (Aβ (1–42) [2]; only in the range of 20–37 kDa): significant increases
Structure (SMILES): COC(=O)CCC(C(=O)C=Cc1ccc(O)c(F)c1)C(=O)C=Cc1ccc(O)c(F)c1 (stereo not drawn) [SY38, 1,7-Bis[(4-hydroxy-3-fluoro)phenyl]-4-methoxycarbonylethyl-1,6-heptadiene-3,5-dione]
Viability C. Compound alone (SH-SY5Y cells [1]): 91.6±3.9%

Smear bands in native-PAGE (Aβ (1–42) [4]): Marked smear bands
IC50 (Aβ aggregates): 440 nM
Solubility / precipitation (Solubility check; 30 µM in PBS with DMSO): no precipitation
Smear bands in SDS-PAGE (Aβ (1–42) [2]): Marked smear bands
Densities of the bands of Aβ (1–42) vs vehicle control (in words) (Aβ (1–42) [2]; [6]): significant increases
Structure (SMILES): COC(=O)CCC(C(=O)C=Cc1ccc(O)c(OC(F)(F)F)c1)C(=O)C=Cc1ccc(O)c(OC(F)(F)F)c1 (stereo not drawn) [SY5, 1,7-bis (4′-hydroxy-3′-trifluoromethoxyphenyl)-4-methoxycarbonylethyl-1,6-heptadiene-3,5-dione]
Binding to amyloid plaques in brain (amyloid plaques): bound to amyloid plaques
Blood–brain barrier penetration (amyloid plaques): penetrated the blood–brain barrier
Amyloid deposition (APP/PS1 mice): reduce amyloid deposition
Cognitive decline (APP/PS1 mice): inhibit cognitive decline
viability at 24 h, 0.9 µM [5]: 102 ± 3.6%
Inhibition of Aβ aggregation (Aβ; 30 µM, ref our previous study): significant inhibition of Aβ aggregation
Formation of higher molecular size Aβ aggregates (Aβ; incubated with Aβ during the aggregation state in vitro): inhibit the formation of higher molecular size Aβ aggregates

Effects on Aβ aggregation (in words) (Aβ (1–42) [2]): no effects on Aβ aggregation
Structure (SMILES): COc1ccc(C=CC(=O)C(CCC(=O)OC(C)(C)C)C(=O)C=Cc2ccc(OC)c(F)c2)cc1F (stereo not drawn) [SY42, 1,7-Bis[(3-fluoro-4-methoxy)phenyl]-4-(1,1-dimethylethoxy)carbonylethyl-1,6-heptadiene-3,5-dione]
Viability C. Compound alone (SH-SY5Y cells [1]): 88.6±6.3%

Effects on Aβ aggregation (in words) (Aβ (1–42) [2]): no effects on Aβ aggregation
Structure (SMILES): COCOc1ccc(C=CC(=O)C(CCC(=O)OC(C)(C)C)C(=O)C=Cc2ccc(OCOC)c(OC(F)(F)F)c2)cc1OC(F)(F)F (stereo not drawn) [SY22, 1,7-Bis[(4-methoxymethoxy-3-trifluoromethoxy)phenyl]-4-(1,1-dimethylethoxy)carbonylethyl-1,6-hexadiene-3,5-dione]
Viability C. Compound alone (SH-SY5Y cells [1]): 95.8±3.6%

Solubility / precipitation (Solubility check; 30 µM in PBS with DMSO): no precipitation
Solubility / precipitation (Solubility check; 200 µM solution): clearly observed precipitates
Structure (SMILES): COc1cc(/C=C/C(=O)CC(=O)/C=C/c2ccc(O)c(OC)c2)ccc1O [Cur, Curcumin, reference compound]
viability at 24 h, 0.9 µM [5]: 97.5 ± 7.3%

Effects on Aβ aggregation (in words) (Aβ (1–42) [2]): no effects on Aβ aggregation
Structure (SMILES): COc1ccc(C=CC(=O)CC(=O)C=Cc2ccc(OC)c(F)c2)cc1F [SY9, 1,7-Bis[(3-fluoro-4-methoxy)phenyl]-1,6-heptadiene-3,5-dione]
Viability C. Compound alone (SH-SY5Y cells [1]): 94.2±2.5%

Densities of the bands of Aβ (1–42) vs vehicle control (in words) (Aβ (1–42) [2]; only in the range of 15–20 kDa): significant increases
Structure (SMILES): COc1cc(C=CC(=O)CC(=O)C=Cc2ccc(O)c(OC(F)(F)F)c2)ccc1O [SY2, 1-[(4-Hydroxy-3-methoxy)phenyl]-7-[(4-hydroxy-3-trifluoromethoxy)phenyl]-1,6-heptadiene-3,5-dione]
Viability C. Compound alone (SH-SY5Y cells [1]): 101.4±2.0%

Smear bands in native-PAGE (Aβ (1–42) [4]): Marked smear bands
Solubility / precipitation (Solubility check; 30 µM in PBS with DMSO): no precipitation
Smear bands in SDS-PAGE (Aβ (1–42) [2]): Marked smear bands
Densities of the bands of Aβ (1–42) vs vehicle control (in words) (Aβ (1–42) [2]; [6]): significant increases
Structure (SMILES): O=C(C=Cc1ccc(O)c(OC(F)(F)F)c1)C(CCOC1CCCCO1)C(=O)C=Cc1ccc(O)c(OC(F)(F)F)c1 (stereo not drawn) [SY33, 1,7-Bis[(4-hydroxy-3-trifluoromethoxy)phenyl]-4-(2-tetrahydropyranyloxy)ethyl-1,6-heptadiene-3,5-dione]
Viability C. Compound alone (SH-SY5Y cells [1]): 97.8±4.2%
